For 29 molecules, inhibition, IC50 and viability results are on record in ChEMBL document CHEMBL4043228, “Design and synthesis of pregnenolone/2-cyanoacryloyl conjugates with dual NF-κB inhibitory and anti-proliferative activities” (Bioorg Med Chem Lett, 2017).

Series [1] is filed under the species Homo sapiens. Description: Inhibition of TNFalpha-stimulated NF-kappaB (unknown origin) activation expressed in HEK293 cells at 20 ug/ml incubated for 6 hrs with TNFalpha followed by incubation in dark for 30 mins by luciferase reporter gene assay relative to control. It counts as cell-based. In a few lines:
(§1)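 HEK293 cells stably carrying NF-κB-responsive luciferase reporter (selected with 1 mg/mL G418) seeded, after 24 h stimulated with TNF-α 0.2 μg/mL, then exposed to compounds for 6 h; lysate incubated with luciferase substrate 30 min in dark, luminescence read. Screening at 20 µg/mL as percent inhibition; IC50 from nine concentrations, 0.78-20 μM. PS-341 reference.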
(Reporter assays use an easily measured gene product as a stand-in for the process of interest.)

A further series has as its system HepG2. Description: Antiproliferative activity against human HepG2 cells after 48 hrs by MTT assay. It counts as functional, cell-based. To be noted: HepG2, 48 h. In short, it runs like this:
(§2)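 Tumour cell lines MCF-7, A549, H157, HepG2 and HL-60 were tested by MTT method; doxorubicin served as positive control.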
A general note: Tetrazolium dyes change colour on reduction, which living cells bring about.

For another series, the system named is A549. Description: Antiproliferative activity against human A549 cells after 48 hrs by MTT assay. It counts as functional, cell-based. To be noted: A549, 48 h. In a few lines: as §2
Series [2] is described as follows: Inhibition of TNFalpha-stimulated NF-kappaB (unknown origin) activation expressed in HEK293 cells incubated for 6 hrs with TNFalpha followed by incubation in dark for 30 mins by luciferase reporter gene assay. The note with it: Homo sapiens. It counts as cell-based. In short, it runs like this: as §1
The subject of the next series is MCF7. Description: Antiproliferative activity against human MCF7 cells after 48 hrs by MTT assay. The note with it: MCF7, 48 h. It counts as functional, cell-based. In short, it runs like this: as §2
Series [3] in a line: Cytotoxicity against HEK293 cells assessed as cell viability at 20 ug/ml relative to control. It counts as cell-based. To be noted: human, read-out: Activity. In a few lines: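 HEK293/NF-κB reporter cells exposed to compounds at 20 µg/mL; cytotoxicity assessed.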
The test system of another series is HL-60. Description: Antiproliferative activity against human HL60 cells after 48 hrs by MTT assay. To be noted: HL-60, 48 h. It counts as functional, cell-based. In short, it runs like this:
as §2

For another series, the system named is NCI-H157. Description: Antiproliferative activity against human NCI-H157 cells after 48 hrs by MTT assay. It counts as functional, cell-based. To be noted: NCI-H157, 48 h. In short, it runs like this: as §2
The species entered for series [4] is Homo sapiens. Description: Inhibition of TNFalpha-stimulated NF-kappaB (unknown origin) activation assessed as IkappaBalpha degradation at 10 uM after 4 hrs by Western blot analysis. On the technique in general: Immunoblotting shows a protein as a band on a membrane.

SMILES strings stand for the structures. Activity calls are given as the source filed them. The calls are words filed in the database; no cut-off is given here.

The term inhibition denotes the share of the control response that was lost under treatment. For the molecule `CC(=O)[C@H]1CC[C@H]2[C@@H]3CC=C4C[C@@H](OC(=O)NCCNC(=O)/C(C#N)=C/c5ccc(Br)cc5)CC[C@]4(C)[C@H]3CC[C@]12C`, the inhibition in the series listed under Homo sapiens [1] is 15.9%.

In the series filed under Homo sapiens [1], `COc1ccc(/C=C(\C#N)C(=O)NCCNC(=O)O[C@H]2CC[C@@]3(C)C(=CC[C@H]4[C@@H]5CC[C@H](C(C)=O)[C@@]5(C)CC[C@@H]43)C2)cc1O` gave an inhibition of 14.5%.

`CCN(CC)c1ccc(/C=C(\C#N)C(=O)NCCNC(=O)O[C@H]2CC[C@@]3(C)C(=CC[C@H]4[C@@H]5CC[C@H](C(C)=O)[C@@]5(C)CC[C@@H]43)C2)cc1` yielded an inhibition in the series filed under Homo sapiens [1] of 0.5%.

`CC(=O)[C@H]1CC[C@H]2[C@@H]3CC=C4C[C@@H](OC(=O)NCCNC(=O)/C(C#N)=C/c5ccccc5)CC[C@]4(C)[C@H]3CC[C@]12C` registered an inhibition in the series filed under Homo sapiens [1] of 46.7%.

One may read the IC50 as the concentration at which inhibition is half-maximal. Read a high IC50 as a need for much substance. Regarding `CC(=O)[C@H]1CC[C@H]2[C@@H]3CC=C4C[C@@H](OC(=O)NCCNC(=O)OC(C)(C)C)CC[C@]4(C)[C@H]3CC[C@]12C`, the 50% inhibitory concentration (IC50) was above 50 µM in the series with HepG2; above 50 µM in the series on A549; 12.2 µM in series [2]; above 50 µM in the series with MCF7; above 50 µM with HL-60; above 50 µM with NCI-H157. The viability at 20 ug/ml in series [3] amounted to 85.5%. The inhibition in the series filed under Homo sapiens [1] came to 76.6%.

In the series listed under Homo sapiens [1], `CC(=O)[C@H]1CC[C@H]2[C@@H]3CC=C4C[C@@H](OC(=O)NCCNC(=O)/C(C#N)=C/c5ccc(O)cc5)CC[C@]4(C)[C@H]3CC[C@]12C` returned an inhibition of 44.9%.

`CC(=O)[C@H]1CC[C@H]2[C@@H]3CC=C4C[C@@H](OC(=O)NCCNC(=O)/C(C#N)=C/c5cccc(Cl)c5)CC[C@]4(C)[C@H]3CC[C@]12C` gave an inhibition in the series listed under Homo sapiens [1] of 46.4%.

Consider `CC(=O)[C@H]1CC[C@H]2[C@@H]3CC=C4C[C@@H](OC(=O)NCCNC(=O)/C(C#N)=C/c5ccc(O)c(O)c5)CC[C@]4(C)[C@H]3CC[C@]12C`, for which, in the series filed under Homo sapiens [1], the inhibition came out at 59.3%.

For `CC(=O)[C@H]1CC[C@H]2[C@@H]3CC=C4C[C@@H](OC(=O)NCCNC(=O)/C(C#N)=C/c5ccc(C#N)cc5)CC[C@]4(C)[C@H]3CC[C@]12C`, the IC50 in the series with HepG2 is above 50 µM; with A549 it was above 50 µM; in series [2], 7.5 µM; in the series with MCF7 it was above 50 µM; in the series on HL-60, above 100 µM; with NCI-H157, 24.5 µM. In addition, the viability at 20 ug/ml in series [3] amounted to 64.4%. Also, in the series listed under Homo sapiens [1], the inhibition amounted to 64.4%.

Turning to `CC(=O)[C@H]1CC[C@H]2[C@@H]3CC=C4C[C@@H](OC(=O)NCCNC(=O)/C(C#N)=C/c5ccc(C(C)C)cc5)CC[C@]4(C)[C@H]3CC[C@]12C`, the inhibition in the series listed under Homo sapiens [1] came out at 2.1%.

Consider `CC(=O)[C@H]1CC[C@H]2[C@@H]3CC=C4C[C@@H](OC(=O)NCCNC(=O)/C(C#N)=C/c5cccc([N+](=O)[O-])c5)CC[C@]4(C)[C@H]3CC[C@]12C`, for which the IC50 in the series on HepG2 was above 50 µM; with A549 it was 36.2 µM; in series [2], 2.5 µM; with MCF7 it was 6.5 µM; in the series with HL-60, 11.2 µM; in the series on NCI-H157, 30.6 µM. Moreover, the viability at 20 ug/ml in series [3] turned out to be 54.7%. In addition, the inhibition in the series listed under Homo sapiens [1] came out at 83.9%.

On to `CC(=O)[C@H]1CC[C@H]2[C@@H]3CC=C4C[C@@H](OC(=O)NCCNC(=O)CC#N)CC[C@]4(C)[C@H]3CC[C@]12C`, for which the IC50 in the series on HepG2 was above 50 µM; in the series on A549, above 50 µM; in series [2], 12.4 µM; in the series with MCF7 it was above 50 µM; with HL-60, above 50 µM; in the series on NCI-H157, above 50 µM. Moreover, the viability at 20 ug/ml in series [3] came to 87.9%. The inhibition in the series listed under Homo sapiens [1] worked out at 74.4%.

Turning to `COc1ccc(/C=C(\C#N)C(=O)NCCNC(=O)O[C@H]2CC[C@@]3(C)C(=CC[C@H]4[C@@H]5CC[C@H](C(C)=O)[C@@]5(C)CC[C@@H]43)C2)cc1`, the inhibition in the series filed under Homo sapiens [1] amounted to 22.3%.

For `COc1ccc(/C=C(\C#N)C(=O)NCCNC(=O)O[C@H]2CC[C@@]3(C)C(=CC[C@H]4[C@@H]5CC[C@H](C(C)=O)[C@@]5(C)CC[C@@H]43)C2)cc1OC`, in the series listed under Homo sapiens [1], the inhibition was found to be 5.8%.

In turn, `COc1cc(/C=C(\C#N)C(=O)NCCNC(=O)O[C@H]2CC[C@@]3(C)C(=CC[C@H]4[C@@H]5CC[C@H](C(C)=O)[C@@]5(C)CC[C@@H]43)C2)cc(O)c1OC` showed an inhibition in the series filed under Homo sapiens [1] of 22.6%.

For the molecule `CC(=O)[C@H]1CC[C@H]2[C@@H]3CC=C4C[C@@H](OC(=O)NCCNC(=O)/C(C#N)=C/c5ccc6c(c5)OCCO6)CC[C@]4(C)[C@H]3CC[C@]12C`, in the series listed under Homo sapiens [1], the inhibition is 4.2%.

In the series listed under Homo sapiens [1], `CC(=O)[C@H]1CC[C@H]2[C@@H]3CC=C4C[C@@H](OC(=O)NCCNC(=O)/C(C#N)=C/c5ccc(N(C)C)cc5)CC[C@]4(C)[C@H]3CC[C@]12C` yielded an inhibition of 1.2%.

Consider `CC(=O)[C@H]1CC[C@H]2[C@@H]3CC=C4C[C@@H](OC(=O)NCCNC(=O)/C(C#N)=C/c5ccc([N+](=O)[O-])cc5)CC[C@]4(C)[C@H]3CC[C@]12C`, for which, in the series filed under Homo sapiens [4], the inhibition entry is “Active”. Besides, the IC50 with HepG2 was above 50 µM; in the series on A549, above 50 µM; in [2], 10.3 µM; in the series on MCF7, above 50 µM; in the series on HL-60 it was 10.1 µM; in the series with NCI-H157, above 50 µM. Also, the viability at 20 ug/ml in [3] is 74.5%. This molecule also yielded an inhibition in the series filed under Homo sapiens [1] of 78.3%.

Consider `COc1cc(/C=C(\C#N)C(=O)NCCNC(=O)O[C@H]2CC[C@@]3(C)C(=CC[C@H]4[C@@H]5CC[C@H](C(C)=O)[C@@]5(C)CC[C@@H]43)C2)cc(OC)c1O`, for which the inhibition in the series filed under Homo sapiens [1] came to 5%.

In the case of `CC(=O)[C@H]1CC[C@H]2[C@@H]3CC=C4C[C@@H](OC(=O)NCCNC(=O)/C(C#N)=C/c5cccc(C#N)c5)CC[C@]4(C)[C@H]3CC[C@]12C`, the IC50 in the series with HepG2 is above 50 µM; in the series with A549 it was 30.9 µM; in series [2], 3.3 µM; in the series on MCF7, 8.8 µM; in the series with HL-60, 15.6 µM; in the series with NCI-H157, 21.3 µM. Also, the viability at 20 ug/ml in series [3] was 59.6%. In the series listed under Homo sapiens [1], this molecule gave an inhibition of 81.4%.

Take `COc1cccc2c1C(=O)c1c(O)c3c(c(O)c1C2=O)C[C@@](O)(C(=O)CO)C[C@@H]3O[C@H]1C[C@H](N)[C@H](O)[C@H](C)O1` [DOXORUBICIN]: the IC50 was determined as 11 µM in the series with A549, 4.4 µM in the series with MCF7, 0.91 µM in the series on HL-60 and 0.61 µM in the series with NCI-H157.

With `CC(=O)[C@H]1CC[C@H]2[C@@H]3CC=C4C[C@@H](OC(=O)NCCNC(=O)/C(C#N)=C/c5cccc(F)c5)CC[C@]4(C)[C@H]3CC[C@]12C`, the concentration for half-maximal inhibition (IC50) was above 50 µM in the series with HepG2; above 50 µM in the series with A549; 7.1 µM in [2]; 6.1 µM in the series with MCF7; 45.6 µM with HL-60; 17.9 µM in the series with NCI-H157. In addition, the viability at 20 ug/ml in series [3] was 60.8%. Besides, in the series filed under Homo sapiens [1], the inhibition is 64.2%.

In turn, `COc1cccc(/C=C(\C#N)C(=O)NCCNC(=O)O[C@H]2CC[C@@]3(C)C(=CC[C@H]4[C@@H]5CC[C@H](C(C)=O)[C@@]5(C)CC[C@@H]43)C2)c1` registered an inhibition in the series listed under Homo sapiens [1] of 22.2%.

With `CC(=O)[C@H]1CC[C@H]2[C@@H]3CC=C4C[C@@H](OC(=O)NCCNC(=O)/C(C#N)=C/c5ccc(F)cc5)CC[C@]4(C)[C@H]3CC[C@]12C`, the inhibition in the series listed under Homo sapiens [1] stood at 43.1%.

In turn, `CC(=O)[C@H]1CC[C@H]2[C@@H]3CC=C4C[C@@H](OC(=O)NCCNC(=O)/C(C#N)=C/c5ccc(Cl)cc5)CC[C@]4(C)[C@H]3CC[C@]12C` came in with an inhibition in the series filed under Homo sapiens [1] of 18.8%.

Molecule `CC(=O)[C@H]1CC[C@H]2[C@@H]3CC=C4C[C@@H](OC(=O)NCCNC(=O)/C(C#N)=C/c5cccc(Br)c5)CC[C@]4(C)[C@H]3CC[C@]12C` yielded an inhibition in the series filed under Homo sapiens [1] of 30.9%.

For `COc1cc(/C=C(\C#N)C(=O)NCCNC(=O)O[C@H]2CC[C@@]3(C)C(=CC[C@H]4[C@@H]5CC[C@H](C(C)=O)[C@@]5(C)CC[C@@H]43)C2)ccc1O`, in the series filed under Homo sapiens [1], the inhibition is 34.6%.

Molecule `COc1ccccc1/C=C(\C#N)C(=O)NCCNC(=O)O[C@H]1CC[C@@]2(C)C(=CC[C@H]3[C@@H]4CC[C@H](C(C)=O)[C@@]4(C)CC[C@@H]32)C1` yielded an inhibition in the series filed under Homo sapiens [1] of 17.8%.

The molecule `CC(C)C[C@H](NC(=O)[C@H](Cc1ccccc1)NC(=O)c1cnccn1)B(O)O` [BORTEZOMIB] had an IC50 in series [2] of 0.03 µM.
